Results gathered from unrelated publications.
Protocols differ between the studies behind these lines.
Organism: Staphylococcus aureus
Effect on: microbial growth

Cc1ccc2nc(-c3ccco3)[nH]c2c1  MIC (broth dilution; ATCC29213 MSSA): 256 µg/mL
O=C(O)c1cn(C2CC2)c2cc(N3CCNCC3)c(F)cc2c1=O  MIC: 1.6 µg/mL
N=C(N)NN=Cc1ccc(OC/C=C\COc2ccc(C=NNC(=N)N)cc2)cc1  MIC (USA300; 16 h): ≤ 3 µg/mL
O=C(O)c1cc(Br)c(O)c(Br)c1  MIC: > 128 µg/mL
Cc1ccc(C)n1-c1ccc(-c2n[nH]c(=S)[nH]2)cc1  MIC (broth dilution; ATCC11632; 18 h): 4 µg/mL
CN[C@H](CC(C)C)C(=O)N[C@H]1C(=O)N[C@@H](CC(N)=O)C(=O)N[C@H]2C(=O)N[C@H]3C(=O)N[C@H](C(=O)N[C@H](C(=O)O)c4cc(O)cc(O)c4-c4cc3ccc4O)[C@H](O)c3ccc(c(Cl)c3)Oc3cc2cc(c3O[C@@H]2O[C@H](CO)[C@@H](O)[C@H](O)[C@H]2O[C@H]2C[C@](C)(N)[C@H](O)[C@H](C)O2)Oc2ccc(cc2Cl)[C@H]1O  MIC (broth dilution; 16339): 1 µg/mL
CC1(C)S[C@@H]2[C@H](NC(=O)[C@H](N)c3ccccc3)C(=O)N2[C@H]1C(=O)O  MIC (broth dilution; ATCC25923; 16 h): 0.15 µg/mL
Cc1ccc2nc(-c3cc(Br)ccc3O)[nH]c2c1  MIC (broth dilution; ATCC29213 MSSA): 64 µg/mL
CC(=O)NC[C@H]1CN(c2ccc(N3CCOCC3)c(F)c2)C(=O)O1  MIC (broth dilution; MRSA NRS123 USA400; drug-resistant strain): 2 µg/mL
COc1c(C)c(O)c(C)c(O)c1C(=O)/C=C/c1ccccc1  MIC (broth dilution; ATCC25923): 2500 µg/mL
Cc1ccc(-n2nc(C(C)(C)C)cc2NC(=O)Nc2ccc(OCCN3CCOCC3)c3ccccc23)cc1  MIC (NCTC8325): > 30 µM
c1ccc2c(-c3nc4ccccc4[nH]3)c3ccccc3cc2c1  MIC (broth dilution; ATCC29213 MSSA): 32 µg/mL
O=C1NC(=S)N/C1=C\c1ccc(-c2ccc(N(c3ccccc3)c3ccccc3)cc2)cc1  MIC (broth dilution; ATCC25923): > 1000 µg/mL
CC(C)Oc1c(NC(=O)c2ccc(NC(=O)[C@H](CC(N)=O)NC(=O)c3ccc(NC(=O)c4ccc(C5(C(F)(F)F)N=N5)cc4)cc3)cc2)ccc(C(=O)Nc2ccc(C(=O)O)cc2)c1O  MIC (ATCC29213): > 64 µg/mL
C/C=C(\C)c1cc(OC(=O)c2c(C)c(Cl)c(O)c(Cl)c2O)c(C)c(O)c1C(=O)O  MIC (broth dilution; 745524): 64 µg/mL
CN(C)c1ccc(-c2nc3ncc(Cl)c(N4CCN(CC(=O)Nc5nccs5)CC4)c3[nH]2)cc1  MIC (NCTC8325): > 30 µM
Cc1ccc(C)n1-c1ccc(-c2nnc(-c3ccccc3Cl)[nH]2)cc1  MIC (broth dilution; ATCC11632; 18 h): 2 µg/mL
CCC1(C)CC(OC(=O)CSc2nnc(N)[nH]2)C2(C)C(C)CCC3(CCC(=O)C32)C(C)C1O (stereo not shown)  MIC: 0.5 µg/mL
O=C1NC(=S)S/C1=C\c1ccc(-c2ccc(N(c3ccccc3)c3ccccc3)cc2)cc1  MIC (broth dilution; ATCC43300): 250 µg/mL
CC[C@H]1OC(=O)[C@H](C)[C@@H](O[C@H]2C[C@@](C)(OC)[C@@H](O)[C@H](C)O2)[C@H](C)[C@@H](O[C@@H]2O[C@H](C)C[C@H](N(C)C)[C@H]2O)[C@](C)(O)C[C@@H](C)C(=O)[C@H](C)[C@@H](O)[C@]1(C)O  MIC (156; clinical isolate): > 100 µM
CC1(C)S[C@@H]2[C@H](NC(=O)[C@H](N)c3ccccc3)C(=O)N2[C@H]1C(=O)O  MIC (broth dilution; 745524): 4 µg/mL
O=C(CCCCCC[P+](c1ccccc1)(c1ccccc1)c1ccccc1)Nc1ccc(O)c(O)c1.[Br-]  MIC (broth dilution; ATCC43300 MRSA; 18 h): > 32 µg/mL
CC(C)Oc1c(NC(=O)c2ccc(NC(=O)[C@H](CC(N)=O)NC(=O)c3ccc(NC(=O)c4ccc(C#N)cc4)cc3)cc2)ccc(C(=O)Nc2cccc(C(=O)O)c2)c1O  MIC (ATCC29213): 2 µg/mL
CN(C)c1ccc(-c2nc3ccccc3[nH]2)cc1  MIC (broth dilution; ATCC29213 MSSA): 64 µg/mL
CO[C@@H](C(N)=O)[C@H](NC(=O)c1ccc(NC(=O)c2ccc(C#N)cc2)cc1)C(=O)Nc1ccc(C(=O)Nc2ccc(C(=O)Nc3ccc(C(=O)O)cc3)c(O)c2OC(C)C)cc1  MIC (ATCC29213): < 0.03 µg/mL
Cc1nc(O)n2ncc(Cl)c2n1  MIC: > 128 µg/mL
C/C=C(\C)c1cc(O)c(C)c(OC(=O)c2c(C)cc(O)c(Cl)c2O)c1  MIC (broth dilution; 16162): 8 µg/mL
Cc1c(CN(C)C(=O)/C=C/c2cnc3c(c2)CC(CCN)C(=O)N3)oc2ccccc12.Cl (stereo not shown)  MIC (broth dilution; ATCC29213): 0.125 µg/mL
CC(C)CC(=O)Nc1n[nH]c2c1CN(C(=O)C1CCN(C)CC1)C2(C)C  MIC (NCTC8325): > 30 µM
Fc1cccc(Cl)c1-c1nc2ccccc2[nH]1  MIC (broth dilution; ATCC29213 MSSA): 64 µg/mL
COc1cc(C(=O)Nc2ccc(C(=O)N[C@@H](CC(N)=O)C(=O)Nc3ccc(C(=O)Nc4ccc(C(=O)Nc5ccc(C(=O)O)cc5)c(O)c4OC(C)C)cc3)cc2)ccc1C#N  MIC (ATCC29213): > 64 µg/mL
COc1cc2nccc(Oc3ccc(NC(=O)Nc4cc(C)on4)c(Cl)c3)c2cc1OC  MIC (NCTC8325): > 30 µM
O=C1NN=C(N=Cc2ccccc2O)C1=NNn1c(-c2ccccc2)nc2ccccc2c1=O  MIC (broth dilution; 24 h): 111 µM
O=C(Nc1cccc(NC(=O)Nc2ccc(Cl)c(C(F)(F)F)c2)c1)Nc1ccc(Cl)c(C(F)(F)F)c1  MIC (NCTC8325; 24 h): 1 µM
O=C1NC(=S)S/C1=C\c1c2ccccc2c(-c2ccc(N(c3ccccc3)c3ccccc3)cc2)c2ccccc12  MIC (broth dilution; ATCC6538): > 1000 µg/mL
O=C(O)c1cn(C2CC2)c2cc(N3CCNCC3)c(F)cc2c1=O  MIC (broth dilution; 24 h): 9.43 µM
CC(C)Oc1c(NC(=O)c2ccc(NC(=O)[C@H](CC(N)=O)NC(=O)c3ccc(NC(=O)c4ccc(C#N)cc4)cc3)cc2)ccc(C(=O)Nc2ccc(C(=O)O)cc2)c1O  MIC (ATCC29213): 0.25 µg/mL
Cc1cc(C)cc(NC(=O)CN(C)S(=O)(=O)c2ccc3[nH]c4c(c3c2)CCCC4)c1  MIC: > 128 µg/mL
COC(=O)c1cc(Sc2ccc(NC(=O)Nc3ccc(Cl)c(C(F)(F)F)c3)cc2)ccn1  MIC (NCTC8325; 24 h): 3 µM
C=CCn1c(-c2ccc(Cl)cc2)nc2ccccc21  MIC (broth dilution; ATCC29213 MSSA): 64 µg/mL
C/C=C(\C)c1cc(OC(=O)c2c(O)c(C)c(O)c(Cl)c2/C(C)=C/C)c(C)c(O)c1C(=O)O  MIC (broth dilution; ATCC29213): 64 µg/mL
O=C(O)CN1C(=O)/C(=C/c2ccc(-c3ccc(N(c4ccccc4)c4ccccc4)cc3)c3ccccc23)NC1=S  MIC (broth dilution; ATCC43300): > 1000 µg/mL
CC(C)Oc1c(NC(=O)c2ccc(NC(=O)[C@H](CC(N)=O)NC(=O)c3ccc(NC(=O)c4ccc([N+](=O)[O-])c(OC(C)C)c4O)cc3)cc2)ccc(C(=O)Nc2ccc(C(=O)O)cc2)c1O  MIC (ATCC29213): > 64 µg/mL
Cc1ccc2nc(-c3ccc(Cl)cc3)n(Cc3ccccc3)c2c1  MIC (broth dilution; ATCC29213 MSSA): 4 µg/mL
O=C(O)CN1C(=O)/C(=C/c2ccc(-c3ccc(N(c4ccccc4)c4ccccc4)cc3)cc2)SC1=S  MIC (broth dilution; ATCC43300): 3.9 µg/mL
Brc1cccc(NCc2ccc(Oc3ccccn3)cc2)c1  MIC: > 3.1 µg/mL
C[C@@H](O)[C@H]1C(=O)N2C(C(=O)O)=C(S[C@@H]3CN[C@H](C(=O)N(C)C)C3)[C@H](C)[C@H]12  MIC (broth dilution; KCTC1621; 16 h): 8 µM
Cn1c(SCc2ccc(Cl)cc2)nnc1-c1cncc(C#Cc2ccccc2)c1  MIC (MRSA; drug-resistant strain): ≥ 20 µg/mL
Cc1ccc2nc(-c3ccc([N+](=O)[O-])cc3)n(Cc3ccccc3Cl)c2c1  MIC (broth dilution; ATCC29213 MSSA): 32 µg/mL
Cc1cc(C#N)ccc1C(=O)Nc1ccc(C(=O)N[C@@H](CC(N)=O)C(=O)Nc2ccc(C(=O)Nc3ccc(C(=O)Nc4ccc(C(=O)O)cc4)c(O)c3OC(C)C)cc2)cc1  MIC (ATCC29213): 64 µg/mL
CCc1cnn2c(NCc3ccc[n+]([O-])c3)cc(N3CCCC[C@H]3CCO)nc12  MIC (NCTC8325): > 30 µM
FC(F)(F)c1cc(-c2nnc(Sc3cc(Cl)nc(Sc4ccccc4)n3)[nH]2)cc(C(F)(F)F)c1  MIC (83254): 1.6 µM
C[n+]1c(/C=C/c2ccc(O)cc2)cc(/C=C2\Sc3ccccc3N2CCCN2CCOCC2)c2ccccc21.[I-]  MIC (broth dilution; ATCCBAA44): 8 µg/mL
COc1c(C)c(OC(C)=O)c(C)c(OC(C)=O)c1C(=O)/C=C/c1ccccc1  MIC (broth dilution; ATCC25923): 5000 µg/mL
C/C=C(\C)c1cc(O)c(C)c(OC(=O)c2c(C)c(Cl)c(O)c(Cl)c2O)c1  MIC (broth dilution; 6917): 8 µg/mL
CO[C@H]1/C=C/O[C@@]2(C)Oc3c(C)c(O)c4c(O)c(c(/C=N/N5CCN(C)CC5)c(O)c4c3C2=O)NC(=O)/C(C)=C\C=C\[C@H](C)[C@H](O)[C@@H](C)[C@@H](O)[C@@H](C)[C@H](OC(C)=O)[C@@H]1C  MIC (broth dilution; ATCC29213; 24 h): 0.0078 µg/mL
CN1CCN(CCOc2cc(OC3CCOCC3)c3c(Nc4c(Cl)ccc5c4OCO5)ncnc3c2)CC1  MIC (NCTC8325): > 30 µM
CN(C)[C@@H]1C(O)=C(C(N)=O)C(=O)[C@@]2(O)C(O)=C3C(=O)c4c(O)cccc4[C@@](C)(O)[C@H]3C[C@@H]12  MIC (129; clinical isolate): ≤ 0.1 µM
